In ChEMBL document CHEMBL3425497, “Discovery of (R)-1-(3-((2-chloro-4-(((2-hydroxy-2-(8-hydroxy-2-oxo-1,2-dihydroquinolin-5-yl)ethyl)amino)methyl)-5-methoxyphenyl)amino)-3-oxopropyl)piperidin-4-yl [1,1'-biphenyl]-2-ylcarbamate (TD-5959, GSK961081, batefenterol): first-in-class dual pharmacology multivalent muscarinic antagonist and …” (J Med Chem, 2015):

Tests used:
[1] = Half life in male Sprague-Dawley rat at 0.25 mg/kg, iv; assay type: ADME, organism-based; parameters: dose 0.25 mg/kg, route intravenous; settings: in vivo
CYP1A2 = target: T1, CYP1A2 (Homo sapiens, UniProt P05177); experiment: Inhibition of CYP1A2 (unknown origin) at 600 nM; assay type: ADME
T1 sequence (P05177 whole entry): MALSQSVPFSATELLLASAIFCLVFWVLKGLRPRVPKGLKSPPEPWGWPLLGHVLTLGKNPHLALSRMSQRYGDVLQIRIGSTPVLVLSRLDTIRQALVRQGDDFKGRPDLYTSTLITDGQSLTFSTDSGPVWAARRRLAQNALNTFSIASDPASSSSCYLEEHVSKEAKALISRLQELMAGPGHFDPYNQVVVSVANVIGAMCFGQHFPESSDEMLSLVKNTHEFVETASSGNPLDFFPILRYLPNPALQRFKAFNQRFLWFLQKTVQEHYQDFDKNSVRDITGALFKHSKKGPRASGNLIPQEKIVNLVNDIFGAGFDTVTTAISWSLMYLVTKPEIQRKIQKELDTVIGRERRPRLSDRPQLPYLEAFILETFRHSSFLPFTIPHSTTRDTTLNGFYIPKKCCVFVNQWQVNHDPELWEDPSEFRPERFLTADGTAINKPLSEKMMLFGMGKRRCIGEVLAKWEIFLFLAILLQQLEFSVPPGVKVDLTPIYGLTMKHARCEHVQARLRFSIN

Rattus norvegicus = experiment: Toxicity in rat assessed as respiratory irritation and systemic exposures up to 333 ug/kg dosed via inhalation during 7-day inhalation study; assay type: organism-based; settings: in vivo, 0.333 mg/kg
Cavia porcellus [2] = experiment: Bronchoprotection in male Duncan Hartley guinea pig bronchoconstriction einthoven model assessed as inhibition of methacholine-induced bronchoconstriction at 100 microg/ml, inhalation after 24 hrs by in vivo muscarinic antagonist and beta2 agonist activity assay; assay type: functional; parameters: scale not given: the % may be the effect or the level left
In short: (§1)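 Einthoven bronchoprotection in guinea pigs, read as % bronchoprotection 24 h after inhaled dosing. The TFA salt was used in the initial experiments. For one compound, the edisylate salt was compared with the TFA form. Group sizes were n = 3–8.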

CYP3A4 = CYP3A4 (Homo sapiens, UniProt P08684); experiment: Inhibition of CYP3A4 (unknown origin) at 600 nM; assay type: ADME
Sequence of CYP3A4 (P08684 whole entry): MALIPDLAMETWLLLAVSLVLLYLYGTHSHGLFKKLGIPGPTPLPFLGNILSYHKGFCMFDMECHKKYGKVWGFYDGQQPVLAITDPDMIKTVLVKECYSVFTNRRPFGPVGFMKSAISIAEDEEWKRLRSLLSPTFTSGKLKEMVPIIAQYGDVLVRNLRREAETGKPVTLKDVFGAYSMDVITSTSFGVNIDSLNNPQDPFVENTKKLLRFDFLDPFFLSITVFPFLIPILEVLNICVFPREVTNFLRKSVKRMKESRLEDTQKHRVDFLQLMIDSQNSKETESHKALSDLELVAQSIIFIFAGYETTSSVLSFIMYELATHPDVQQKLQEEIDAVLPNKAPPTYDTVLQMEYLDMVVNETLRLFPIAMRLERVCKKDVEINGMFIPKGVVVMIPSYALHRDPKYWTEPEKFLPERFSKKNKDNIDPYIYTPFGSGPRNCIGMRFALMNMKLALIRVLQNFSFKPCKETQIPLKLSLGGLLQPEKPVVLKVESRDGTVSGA

Cavia porcellus [3] = species: Cavia porcellus; experiment: Combined muscarinic antagonist and beta2 agonist activity in guinea pig isolated trachea assessed as smooth muscle relaxation
[4] = Oral bioavailability in male Sprague-Dawley rat at 0.25 mg/kg; assay type: ADME, organism-based; settings: in vivo
Salmonella typhimurium [5] = experiment: Genotoxicity in Salmonella typhimurium at 5000 ug/plate by AMES test in presence of metabolic activation; assay type: toxicity, organism-based; settings: salmonella enterica subsp. enterica serovar typhimurium
In short: (§2)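 Exploratory (non-GLP) Ames assay, tested at up to 5000 μg/plate with and without a metabolic activation system.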

[6] = target: T2, Muscarinic acetylcholine receptor M3 (Homo sapiens, UniProt P20309); experiment: Binding affinity to human muscarinic M3 receptor assessed as dissociation half life
In short: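 Kinetic radioligand dissociation study at the human M3 receptor, reported as dissociation half-life in minutes.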
Target sequence in this assay (P20309 whole entry, looked up): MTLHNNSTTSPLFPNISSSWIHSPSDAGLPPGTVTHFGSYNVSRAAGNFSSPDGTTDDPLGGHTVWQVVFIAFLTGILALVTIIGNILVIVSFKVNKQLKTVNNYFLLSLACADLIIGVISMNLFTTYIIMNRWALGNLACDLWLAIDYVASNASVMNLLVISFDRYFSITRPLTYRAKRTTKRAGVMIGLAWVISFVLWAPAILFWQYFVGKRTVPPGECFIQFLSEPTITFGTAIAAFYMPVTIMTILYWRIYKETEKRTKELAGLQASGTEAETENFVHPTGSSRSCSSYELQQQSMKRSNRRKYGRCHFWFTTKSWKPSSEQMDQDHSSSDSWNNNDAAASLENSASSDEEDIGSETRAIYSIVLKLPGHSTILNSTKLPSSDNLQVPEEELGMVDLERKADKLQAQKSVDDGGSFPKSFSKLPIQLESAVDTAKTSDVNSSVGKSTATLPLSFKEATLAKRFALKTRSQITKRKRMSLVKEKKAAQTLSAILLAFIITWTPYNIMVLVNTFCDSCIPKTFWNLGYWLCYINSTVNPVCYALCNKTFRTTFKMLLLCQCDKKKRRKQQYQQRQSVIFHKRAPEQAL

Cavia porcellus [7] = species: Cavia porcellus; experiment: Antisialagogue activity in guinea pig assessed as inhibition of pilocarpine-induced sialagogue response at 100 ug/ml, inhalation after 1.5 hrs; assay type: functional
In short: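 Guinea pigs were pretreated with test compound by inhalation. At 1.5 h post-dose they were challenged with pilocarpine. The sialagogue (salivation) response was recorded as % inhibition.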

Cavia porcellus [8] = experiment: Bronchoprotection in male Duncan Hartley guinea pig bronchoconstriction einthoven model assessed as inhibition of methacholine-induced bronchoconstriction at 100 microg/ml, inhalation after 24 hrs by in vivo muscarinic acetylcholine receptor antagonist activity assay; assay type: functional; parameters: scale not given: the % may be the effect or the level left; in short: as §1
Cavia porcellus [9] = experiment: Bronchoprotection in male Duncan Hartley guinea pig bronchoconstriction einthoven model assessed as inhibition of methacholine-induced bronchoconstriction at 100 microg/ml, inhalation after 1.5 hrs by in vivo beta2 adrenergic receptor agonist activity assay; assay type: functional; parameters: scale not given: the % may be the effect or the level left
Liver microsome = experiment: Drug metabolism in human liver microsomes assessed as metabolites; assay type: ADME
[10] = target: T2, Muscarinic acetylcholine receptor M3; experiment: Displacement of [3H]NMS from human muscarinic M3 receptor expressing CHO-K1 cells incubated for 60 mins or 6 hrs by liquid scintillation counting; assay type: cell-based
Target sequence in this assay (P20309 whole entry): as the sequence (P20309 whole entry, looked up) above

Cavia porcellus [11] = experiment: Bronchoprotection in male Duncan Hartley guinea pig bronchoconstriction einthoven model assessed as inhibition of methacholine-induced bronchoconstriction at 100 microg/ml, inhalation after 1.5 hrs by in vivo muscarinic acetylcholine receptor antagonist activity assay; assay type: functional; parameters: scale not given: the % may be the effect or the level left
CYP2C19 = CYP2C19 (Homo sapiens, UniProt P33261); experiment: Inhibition of CYP2C19 (unknown origin) at 600 nM; assay type: ADME
Sequence of CYP2C19 (P33261 whole entry): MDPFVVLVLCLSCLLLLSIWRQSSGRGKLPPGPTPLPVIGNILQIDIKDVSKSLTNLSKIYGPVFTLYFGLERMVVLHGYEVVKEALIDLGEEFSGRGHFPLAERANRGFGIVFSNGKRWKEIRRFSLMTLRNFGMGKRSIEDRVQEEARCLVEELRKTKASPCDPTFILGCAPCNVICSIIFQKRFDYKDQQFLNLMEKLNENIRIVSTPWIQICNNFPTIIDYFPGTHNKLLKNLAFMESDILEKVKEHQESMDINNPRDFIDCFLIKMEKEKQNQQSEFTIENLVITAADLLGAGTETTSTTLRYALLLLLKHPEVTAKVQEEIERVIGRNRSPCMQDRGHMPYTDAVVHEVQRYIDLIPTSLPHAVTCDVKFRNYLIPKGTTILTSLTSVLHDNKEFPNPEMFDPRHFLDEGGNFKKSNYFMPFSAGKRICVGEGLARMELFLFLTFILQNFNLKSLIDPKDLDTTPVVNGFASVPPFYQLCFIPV

Cavia porcellus [12] = experiment: Bronchoprotection in male Duncan Hartley guinea pig bronchoconstriction einthoven model assessed as inhibition of methacholine-induced bronchoconstriction at 100 microg/ml, inhalation after 24 hrs by in vivo beta2 adrenergic receptor agonist activity assay; assay type: functional; parameters: scale not given: the % may be the effect or the level left; in short: as §1
CYP2C9 = CYP2C9 (Homo sapiens, UniProt P11712); experiment: Inhibition of CYP2C9 (unknown origin) at 600 nM; assay type: ADME
Sequence of CYP2C9 (P11712 whole entry): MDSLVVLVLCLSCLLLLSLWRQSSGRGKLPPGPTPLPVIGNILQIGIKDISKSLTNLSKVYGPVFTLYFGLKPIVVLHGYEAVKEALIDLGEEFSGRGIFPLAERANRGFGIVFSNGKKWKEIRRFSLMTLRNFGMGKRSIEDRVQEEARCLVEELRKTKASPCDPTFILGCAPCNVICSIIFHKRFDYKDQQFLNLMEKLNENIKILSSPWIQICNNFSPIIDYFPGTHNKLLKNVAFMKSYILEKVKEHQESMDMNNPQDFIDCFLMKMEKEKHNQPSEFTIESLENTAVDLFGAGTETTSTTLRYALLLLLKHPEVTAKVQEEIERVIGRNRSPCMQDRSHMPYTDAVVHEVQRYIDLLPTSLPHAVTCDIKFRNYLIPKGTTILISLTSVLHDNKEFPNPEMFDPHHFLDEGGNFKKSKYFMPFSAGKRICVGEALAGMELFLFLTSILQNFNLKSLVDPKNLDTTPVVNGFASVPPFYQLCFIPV

CYP2D6 = CYP2D6 (Homo sapiens, UniProt P10635); experiment: Inhibition of CYP2D6 (unknown origin) at 600 nM; assay type: ADME
Sequence of CYP2D6 (P10635 whole entry): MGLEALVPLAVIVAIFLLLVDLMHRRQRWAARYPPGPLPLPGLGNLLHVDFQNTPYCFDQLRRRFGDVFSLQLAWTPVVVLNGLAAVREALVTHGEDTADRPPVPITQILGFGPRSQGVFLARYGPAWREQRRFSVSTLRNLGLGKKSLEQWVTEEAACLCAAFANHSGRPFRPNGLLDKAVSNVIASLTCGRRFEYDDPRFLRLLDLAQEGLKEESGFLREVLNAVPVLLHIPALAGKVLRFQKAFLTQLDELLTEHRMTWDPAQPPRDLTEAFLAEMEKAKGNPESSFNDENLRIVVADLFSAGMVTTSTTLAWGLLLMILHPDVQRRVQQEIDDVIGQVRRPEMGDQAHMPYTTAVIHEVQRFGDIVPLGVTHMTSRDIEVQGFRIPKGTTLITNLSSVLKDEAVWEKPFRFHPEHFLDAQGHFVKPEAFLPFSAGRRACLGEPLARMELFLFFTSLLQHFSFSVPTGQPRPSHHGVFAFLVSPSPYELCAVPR

[13] = Half life in human liver microsomes at 3 uM after 30 mins by HPLC-UV analysis; assay type: ADME
[14] = Clearance in male Sprague-Dawley rat at 0.25 mg/kg, iv; assay type: ADME, organism-based; parameters: dose 0.25 mg/kg, route intravenous; settings: in vivo
Cavia porcellus [15] = species: Cavia porcellus; experiment: Antagonist activity at muscarinic M3 receptor in guinea pig isolated trachea assessed as smooth muscle relaxation
[16] = target: Voltage-gated inwardly rectifying potassium channel KCNH2 (Homo sapiens, UniProt Q12809); experiment: Inhibition of human ERG channel up to 150 nM
Sequence of Voltage-gated inwardly rectifying potassium channel KCNH2 (Q12809 whole entry): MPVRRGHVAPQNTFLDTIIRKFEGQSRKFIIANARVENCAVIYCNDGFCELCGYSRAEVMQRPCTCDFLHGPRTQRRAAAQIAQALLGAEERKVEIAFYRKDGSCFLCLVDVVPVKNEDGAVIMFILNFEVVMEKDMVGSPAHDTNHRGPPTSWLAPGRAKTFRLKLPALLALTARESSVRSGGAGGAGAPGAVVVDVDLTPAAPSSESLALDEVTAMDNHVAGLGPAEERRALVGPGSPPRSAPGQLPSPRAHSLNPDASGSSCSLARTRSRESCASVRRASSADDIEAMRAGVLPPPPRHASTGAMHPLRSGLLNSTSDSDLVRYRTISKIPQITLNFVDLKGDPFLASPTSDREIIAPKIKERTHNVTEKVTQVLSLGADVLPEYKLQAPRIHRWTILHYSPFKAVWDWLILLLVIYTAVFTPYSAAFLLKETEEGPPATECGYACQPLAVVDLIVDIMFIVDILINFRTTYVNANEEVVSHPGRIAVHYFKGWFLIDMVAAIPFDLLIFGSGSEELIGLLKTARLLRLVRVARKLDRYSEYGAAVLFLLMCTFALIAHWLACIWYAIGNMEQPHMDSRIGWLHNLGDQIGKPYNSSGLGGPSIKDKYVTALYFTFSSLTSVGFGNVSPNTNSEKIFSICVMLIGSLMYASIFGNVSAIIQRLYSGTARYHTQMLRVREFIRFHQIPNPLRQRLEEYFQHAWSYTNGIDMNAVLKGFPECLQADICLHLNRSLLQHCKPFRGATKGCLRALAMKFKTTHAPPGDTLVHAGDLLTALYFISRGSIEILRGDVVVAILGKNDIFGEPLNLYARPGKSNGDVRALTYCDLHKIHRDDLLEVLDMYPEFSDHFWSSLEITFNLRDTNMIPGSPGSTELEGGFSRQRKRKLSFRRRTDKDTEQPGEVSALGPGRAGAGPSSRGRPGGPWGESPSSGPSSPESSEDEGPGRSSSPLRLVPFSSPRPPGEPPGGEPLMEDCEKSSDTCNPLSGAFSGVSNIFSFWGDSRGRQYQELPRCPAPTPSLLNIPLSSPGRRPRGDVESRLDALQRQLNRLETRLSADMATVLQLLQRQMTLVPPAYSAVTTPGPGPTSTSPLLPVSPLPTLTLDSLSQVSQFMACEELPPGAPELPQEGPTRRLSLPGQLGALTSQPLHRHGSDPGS

Cavia porcellus [17] = experiment: Bronchoprotection in male Duncan Hartley guinea pig bronchoconstriction einthoven model assessed as inhibition of methacholine-induced bronchoconstriction at 100 microg/ml, inhalation after 1.5 hrs by in vivo muscarinic antagonist and beta2 agonist activity assay; assay type: functional; parameters: scale not given: the % may be the effect or the level left
[18] = Apparent permeability across apical to basolateral side in human Caco2 cells using [14C]mannitol at 10 to 100 uM after 30 mins by HPLC-UV analysis; assay type: ADME, cell-based; settings: caco-2, 0.5 h
Cavia porcellus [19] = species: Cavia porcellus; experiment: Agonist activity at beta2 adrenergic receptor in guinea pig isolated trachea assessed as smooth muscle relaxation
[20] = Volume of distribution at steady state in male Sprague-Dawley rat at 0.25 mg/kg, iv; assay type: ADME, organism-based; parameters: dose 0.25 mg/kg, route intravenous; settings: in vivo, read-out: Vdss
Salmonella typhimurium [21] = experiment: Genotoxicity in Salmonella typhimurium at 5000 ug/plate by AMES test in absence of metabolic activation; assay type: toxicity, organism-based; settings: salmonella enterica subsp. enterica serovar typhimurium; in short: as §2

## COc1cc(NC(=O)CCN2CCC(OC(=O)Nc3ccccc3-c3ccccc3)CC2)c(Cl)cc1CNC[C@H](O)c1ccc(O)c2[nH]c(=O)ccc12 [BATEFENTEROL]
[1]
  half-life: 10.8 min
CYP1A2
  inhibition at 0.6 µM: 25%
Rattus norvegicus
  Activity: Non-toxic
Cavia porcellus [2]
  Activity: 77%
CYP3A4
  inhibition at 0.6 µM: < 20%
Cavia porcellus [3]
  EC50: 10 nM
[4]
  bioavailability: < 0.45%
Salmonella typhimurium [5]
  Activity: Non-toxic
[6]
  T1/2: 3 min
Cavia porcellus [7]
  inhibition (INH): 4%
Cavia porcellus [8]
  Activity: 48%
Cavia porcellus [9]
  Activity: 73%
Liver microsome
  Drug metabolism: metabolite_notdetected
[10]
  Ki: 2 nM
Cavia porcellus [11]
  Activity: 75%
CYP2C19
  inhibition at 0.6 µM: < 20%
Cavia porcellus [12]
  Activity: 47%
CYP2C9
  inhibition at 0.6 µM: < 20%
CYP2D6
  inhibition at 0.6 µM: < 20%
[13]
  half-life at 3 µM: 11.3 min
[14]
  clearance: 75.3 mL/min/kg
Cavia porcellus [15]
  EC50: 50 nM
[16]
  inhibition (INH): Not Active
Cavia porcellus [17]
  Activity: 92%
[18]
  Papp: < 0.4 ×10⁻⁶ cm/s
Cavia porcellus [19]
  EC50: 25 nM
[20]
  Vd: 0.32 L/kg
Salmonella typhimurium [21]
  Activity: Non-toxic
